The results in this text go back to ChEMBL document CHEMBL3244059, “Synthesis and pharmacological activity of a phosphate ester of delta8-tetrahydrocannabinol” (J Med Chem, 1978).

A word on the ED50: it is the dose that gives a 50% effect, or the effect in half of the subjects. By LD50 is commonly meant the dose at which mortality reaches 50%.

Calls of active or inactive are those of the source. No cut-off for these calls is given here.

Series [1] relates to Mus musculus. The experiment in a line: Cataleptogenic activity in iv dosed ddN mouse assessed as induction of catalepsy after 60 mins by bar test. Type of series: functional. An outline of the steps:
(§1)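 Catalepsy scored by a modified simple bar test at 30 and 60 min after iv tail-vein injection (0.1 mL/10 g; 1% Tween 80 suspension or saline solution). Eight mice per dose; vehicle controls. ED50 with 95% confidence limits at peak time.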

Series [2] relates to Mus musculus. The series can be described thus: Hypothermic activity in ddN mouse assessed as reduction of rectal temperature at 10 mg/kg, iv after 2 hrs. Type of series: functional. An outline of the steps: (§2)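 Rectal temperature taken with a thermistor thermometer after iv tail-vein dosing at 10 or 20 mg/kg (1% Tween 80 suspension or saline solution). Room held at 23 ± 1 °C; time course followed up to 5 h. Decline reported as mean ± SE of eight mice.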

Series [3] can be described thus: Drug metabolism in mouse liver homogenates assessed as compound hydrolysis at pH 5 after 15 mins by spectrophotometric analysis in presence of alkaline phosphatase. The class given is ADME, tissue-based. The settings on record: read-out: Drug metabolism. An outline of the steps: (§3)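 Substrate (1.5 μmol) incubated at 37 °C with mouse liver homogenate (equivalent to 0.1 g liver) in 0.1 M glycine buffer pH 9.6 or 0.1 M acetate buffer pH 5.0. Sampled at 15, 30 and 60 min. Percent hydrolysis given as mean of duplicate determinations.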

In series [4] the test system is Mus musculus. The series can be described thus: Hypothermic activity in ddN mouse assessed as reduction of rectal temperature at 20 mg/kg, iv after 2 hrs. The class given is functional. An outline of the steps: as §2
Series [5] deals with Mus musculus. The experiment in a line: Potentiation of thiopental-induced sleep in iv dosed ddN mouse assessed as loss of righting reflex after 30 to 60 mins. Type of series: functional. Put shortly:
(§4)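 Pretreatment given iv (saline solution or 1% Tween 80 suspension; vehicle controls for each), followed 30 or 60 min later by thiopental 80 mg/kg iv. Sleep measured as loss of righting reflex. Potentiation counted positive when sleeping time exceeded twice the matching control. Eight mice per dose; ED50 with confidence limits.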

Series [6] is described as follows: Drug metabolism in mouse liver homogenates assessed as compound hydrolysis at pH 9.6 after 60 mins by spectrophotometric analysis in presence of alkaline phosphatase. The class given is ADME, tissue-based. The following applies: read-out: Drug metabolism. An outline of the steps: as §3
Series [7] deals with Mus musculus. The series can be described thus: Acute toxicity in ddN mouse assessed as mortality up to 160 mg/kg, iv after 24 hrs. Type of series: organism-based. On the set-up: dose 160 mg/kg, route intravenous. The settings on record: in vivo. Put shortly: (§5)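 Mice dosed iv via tail vein, 0.1 mL/10 g body weight; parent compound as suspension in 1% Tween 80, phosphate as solution in saline. Eight animals per dose.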

A short description of series [8]: Drug metabolism in mouse liver homogenates assessed as compound hydrolysis at pH 5 after 60 mins by spectrophotometric analysis in presence of alkaline phosphatase. The settings on record: read-out: Drug metabolism. The class given is ADME, tissue-based. An outline of the steps: as §3
The nature of series [9]: Drug metabolism in mouse liver homogenates assessed as compound hydrolysis at pH 9.6 after 15 mins by spectrophotometric analysis in presence of alkaline phosphatase. The class given is ADME, tissue-based. The settings on record: read-out: Drug metabolism. Put shortly: as §3
Series [10] can be described thus: Drug metabolism in mouse liver homogenates assessed as compound hydrolysis at pH 9.6 after 30 mins by spectrophotometric analysis in presence of alkaline phosphatase. The class given is ADME, tissue-based. The following applies: read-out: Drug metabolism. An outline of the steps:
as §3

Series [11] has as its system Mus musculus. The series can be described thus: Potentiation of thiopental-induced sleep in iv dosed ddN mouse assessed as loss of righting reflex after 60 mins administered with saline. Type of series: functional. An outline of the steps:
as §4

Series [12] can be described thus: Drug metabolism in mouse liver homogenates assessed as compound hydrolysis at pH 5 after 30 mins by spectrophotometric analysis in presence of alkaline phosphatase. Type of series: ADME, tissue-based. The following applies: read-out: Drug metabolism. An outline of the steps: as §3
The test system of series [13] is Mus musculus. The series can be described thus: Cataleptogenic activity in iv dosed ddN mouse assessed as induction of catalepsy after 30 to 60 mins by bar test. Type of series: functional. An outline of the steps:
as §1

Series [14] has as its system Mus musculus. The experiment in a line: Hypothermic activity in ddN mouse assessed as reduction of rectal temperature at 10 mg/kg, iv after 1 hr. Type of series: functional. An outline of the steps:
as §2

Series [15] concerns Mus musculus. The series can be described thus: Potentiation of thiopental-induced sleep in iv dosed ddN mouse assessed as loss of righting reflex after 60 mins administered with 1% Tween-80. The class given is functional, organism-based. An outline of the steps:
as §4

The subject of series [16] is Mus musculus. The experiment in a line: Hypothermic activity in ddN mouse assessed as reduction of rectal temperature at 20 mg/kg, iv after 1 hr. The class given is functional. Put shortly:
as §2

In series [17] the test system is Mus musculus. The series can be described thus: Cataleptogenic activity in iv dosed ddN mouse assessed as induction of catalepsy after 30 mins by bar test. Type of series: functional, organism-based. Put shortly:
as §1

Series [18] is described as follows: Acute toxicity in iv dosed ddN mouse assessed as mortality after 24 hrs. The class given is organism-based. The following applies: in vivo. Put shortly: as §5

Regarding `CCCCCc1cc2c(c(OP(=O)([O-])[O-])c1)[C@@H]1CC(C)=CC[C@H]1C(C)(C)O2.[Na+].[Na+]`, the Activity in the series on Mus musculus [1] was 10%; in the series with Mus musculus [7], “Non-toxic”; in the series on Mus musculus [11] it was 7%. Moreover, the T with Mus musculus [2] is 2.4 °C; with Mus musculus [4] it was 5 °C. Moreover, the metabolised at 0.25 h in series [3] turned out to be 15.3%; in [9] it was 7.8%. The ED50 in the series on Mus musculus [5] was found to be 17.5 mg/kg; with Mus musculus [13], 37 mg/kg. Besides, the metabolised at 1 h in [6] came out at 24.5%; in series [8], 29.2%. The metabolised at 0.5 h in series [10] worked out at 13.9%; in series [12], 20.7%.
Regarding `CCCCCc1cc(O)c2c(c1)OC(C)(C)[C@@H]1CC=C(C)C[C@@H]21` [DELTA-8-TETRAHYDROCANNABINOL], the T with Mus musculus [14] was determined as 3.8 °C; with Mus musculus [16], 4.8 °C. The result in the series with Mus musculus [15] and in the series with Mus musculus [17] was Active. Further, the ED50 in the series on Mus musculus [5] amounted to 1.2 mg/kg; in the series with Mus musculus [13], 3.3 mg/kg. Also, in series [18], the LD50 at 24 h amounted to 27.5 mg/kg.
For the compound `O=[N+]([O-])c1ccc(OP(=O)(O)O)cc1` [p-NITROPHENYLPHOSPHATE], the metabolised at 0.25 h in [3] was found to be 88.9%; in series [9] it was 21.5%. The metabolised at 1 h in series [6] came out at 73.6%; in series [8], 97.7%. The metabolised at 0.5 h in series [10] was found to be 36.4%; in [12], 96.7%.
